ChEMBL document CHEMBL1123312, “In the search for new anticancer drugs. 17. Linear and cyclic polyether analogues of N,N:N',N':N'',N''-tri-1,2-ethanediylphosphoric triamide and N,N:N',N':N'',N''-tri-1,2-ethanediylphosphorothioic triamide” (J Med Chem, 1986)
Several values for one entry are separate records, joined by “and”; a condition that tells them apart may be missing. Equal values may be shown once.

Experiments:
[1] = partition coefficient with the use of 1-octanol / water solvent system; assay type: physicochemical
Method in brief: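 4 mL of 10 mM aqueous compound was stirred vigorously with 2 mL 1-octanol for 5 min at 25 °C. The aqueous layer was analysed by ³¹P NMR, and signal intensity (peak height × width at half-height) gave concentrations in each phase. P = [octanol]/[water].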

Mus musculus [2] = assay: Percentage increase in life span when the compound was administered intraperitoneally at dose of 20 mg/Kg in P388 leukemia in CDF1 mice was determined; assay type: functional; settings: P388, ip
Method in brief: (§1)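 CD2F1 male mice, 19–22 g, in groups of six, inoculated ip with 10⁶ P388 cells on day 0. Dosed ip once daily for 9 days from day 1, in saline, or for linear polyethers in aqueous 2% Tween 80. Deaths and survivors were recorded to 30 days, some to 60. T/C is mean survival, treated vs tumour-bearing control. %ILS = [(T−C)/C]×100. Average day-5 weight change was taken as toxicity.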

Mus musculus [3] = assay: Percentage increase in life span when the compound was administered intraperitoneally at dose of 60 mg/Kg in P388 leukemia in CDF1 mice was determined; assay type: functional; settings: P388, ip; method in brief: as §1
Mus musculus [4] = assay: Anticancer activity against P388 leukemia in CD2F1 male mice by 60 mg/kg/day.; assay type: functional; method in brief: as §1
Mus musculus [5] = assay: Anticancer activity against P388 leukemia in CD2F1 male mice expressed as Average % weight change on day 5 as a measure of toxicity was reported at a dose of 60 mg/kg/day.; assay type: functional; method in brief: as §1
Mus musculus [6] = assay: Compound was evaluated for the anticancer activity against P388 leukemia in CD2F1 male mice at a dose of 60 mg/kg/after 30 days; 0/6; assay type: functional; method in brief: as §1
Mus musculus [7] = assay: Compound was evaluated for the anticancer activity against P388 leukemia in CD2F1 male mice at a dose of 20 mg/kg/after 30 days; 0/6; assay type: functional
Mus musculus [8] = assay: Anticancer activity against P388 leukemia in CD2F1 male mice expressed as Average % weight change on day 5 as a measure of toxicity was reported at a dose of 20 mg/kg/day.; assay type: functional; method in brief: as §1
Mus musculus [9] = assay: Percentage increase in life span when the compound was administered intraperitoneally at dose of 10 mg/Kg in P388 leukemia in CDF1 mice was determined; assay type: functional; settings: P388, ip; method in brief: as §1
Mus musculus [10] = assay: Percentage increase in life span when the compound was administered intraperitoneally at dose of 125 mg/Kg in P388 leukemia in CDF1 mice was determined; assay type: functional; settings: P388, ip; method in brief: as §1
Mus musculus [11] = assay: Percentage increase in life span when the compound was administered intraperitoneally at dose of 30 mg/Kg in P388 leukemia in CDF1 mice was determined; assay type: functional; settings: P388, ip; method in brief: as §1
Mus musculus [12] = assay: Percentage increase in life span when the compound was administered intraperitoneally at dose of 40 mg/Kg in P388 leukemia in CDF1 mice was determined; assay type: functional; settings: P388, ip; method in brief: as §1
Mus musculus [13] = assay: Percentage increase in life span when the compound was administered intraperitoneally at dose of 5 mg/Kg in P388 leukemia in CDF1 mice was determined; assay type: functional; settings: P388, ip; method in brief: as §1
Mus musculus [14] = assay: Percentage increase in life span when the compound was administered intraperitoneally at dose of 90 mg/Kg in P388 leukemia in CDF1 mice was determined; assay type: functional; settings: P388, ip; method in brief: as §1
Mus musculus [15] = assay: Compound was evaluated for the anticancer activity against P388 leukemia in CD2F1 male mice at a dose of 10 mg/kg/day.; assay type: functional; method in brief: as §1
Mus musculus [16] = assay: Anticancer activity against P388 leukemia in CD2F1 male mice by 20 mg/kg/day.; assay type: functional; method in brief: as §1
Mus musculus [17] = assay: Compound was evaluated for the anticancer activity against P388 leukemia in CD2F1 male mice at a dose of 30 mg/kg/day.; assay type: functional; method in brief: as §1
Mus musculus [18] = assay: Compound was evaluated for the anticancer activity against P388 leukemia in CD2F1 male mice at a dose of 40 mg/kg/day.; assay type: functional; settings: at 40 mg/kg/day
Mus musculus [19] = assay: Compound was evaluated for the anticancer activity against P388 leukemia in CD2F1 male mice at a dose of 90 mg/kg/day.; assay type: functional; method in brief: as §1
Mus musculus [20] = assay: Compound was evaluated for the anticancer activity against P388 leukemia in CD2F1 male mice at a dose of 90 mg/kg/after 60 days; 5/6; assay type: functional; method in brief: as §1
Mus musculus [21] = assay: Compound was evaluated for the anticancer activity against P388 leukemia in CD2F1 male mice at a dose of 30 mg/kg/after 30 days; 0/6; assay type: functional; method in brief: as §1
Mus musculus [22] = assay: Compound was evaluated for the anticancer activity against P388 leukemia in CD2F1 male mice at a dose of 40 mg/kg/after 30 days; 0/6; assay type: functional
Mus musculus [23] = assay: Compound was evaluated for the anticancer activity against P388 leukemia in CD2F1 male mice at a dose of 60 mg/kg/after 30 days; 3/6; assay type: functional; method in brief: as §1
Mus musculus [24] = assay: Compound was evaluated for the anticancer activity against P388 leukemia in CD2F1 male mice at a dose of 60 mg/kg/after 60 days; 1/6; assay type: functional; method in brief: as §1
Mus musculus [25] = assay: Compound was evaluated for the anticancer activity against P388 leukemia in CD2F1 male mice at a dose of 90 mg/kg/after 30 days; 6/6; assay type: functional; method in brief: as §1
Mus musculus [26] = assay: Anticancer activity against P388 leukemia in CD2F1 male mice expressed as Average % weight change on day 5 as a measure of toxicity was reported at a dose of 30 mg/kg/day.; assay type: functional; method in brief: as §1
Mus musculus [27] = assay: Anticancer activity against P388 leukemia in CD2F1 male mice expressed as Average % weight change on day 5 as a measure of toxicity was reported at a dose of 40 mg/kg/day.; assay type: functional; method in brief: as §1
Mus musculus [28] = assay: Anticancer activity against P388 leukemia in CD2F1 male mice expressed as Average % weight change on day 5 as a measure of toxicity was reported at a dose of 90 mg/kg/day.; assay type: functional; method in brief: as §1
Mus musculus [29] = assay: Compound was evaluated for the anticancer activity against P388 leukemia in CD2F1 male mice at a dose of 10 mg/kg/after 30 days; 0/6; assay type: functional; method in brief: as §1
Mus musculus [30] = assay: Compound was evaluated for the anticancer activity against P388 leukemia in CD2F1 male mice at a dose of 125 mg/kg/after 30 days; 0/6; assay type: functional; method in brief: as §1
Mus musculus [31] = assay: Anticancer activity against P388 leukemia in CD2F1 male mice expressed as Average % weight change on day 5 as a measure of toxicity was reported at a dose of 10 mg/kg/day.; assay type: functional; method in brief: as §1
Mus musculus [32] = assay: Anticancer activity against P388 leukemia in CD2F1 male mice expressed as Average % weight change on day 5 as a measure of toxicity was reported at a dose of 125 mg/kg/day.; assay type: functional; method in brief: as §1
Mus musculus [33] = assay: Anticancer activity against P388 leukemia in CD2F1 male mice expressed as Average % weight change on day 5 as a measure of toxicity was reported at a dose of 5 mg/kg/day.; assay type: functional; method in brief: as §1
Mus musculus [34] = assay: Compound was evaluated for the anticancer activity against P388 leukemia in CD2F1 male mice at a dose of 6 mg/kg/after 30 days; 0/6
Mus musculus [35] = assay: Percentage increase in life span when the compound was administered intraperitoneally at dose of 200 mg/Kg in P388 leukemia in CDF1 mice was determined; assay type: functional; settings: P388, ip
Method in brief: (§2)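 Positive-control arm of the NCI P388 protocol in CD2F1 male mice, groups of six, inoculated ip with 10⁶ cells on day 0. A single 200 mg/kg per day dose was given on day 1. Survival was followed to 30 days, with T/C and %ILS from mean survival times and day-5 average weight change as toxicity.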

Mus musculus [36] = assay: Compound was evaluated for the anticancer activity against P388 leukemia in CD2F1 male mice at a dose of 200 mg/kg/day.; assay type: functional; method in brief: as §2
Mus musculus [37] = assay: Anticancer activity against P388 leukemia in CD2F1 male mice. Number of survivors vs number of treated animals after 30 days were reported at a dose of 200 mg/kg/day; 0/6; assay type: functional; method in brief: as §2
Mus musculus [38] = assay: Anticancer activity against P388 leukemia in CD2F1 male mice expressed as Average % weight change on day 5 as a measure of toxicity was reported at a dose of 200 mg/kg/day.; assay type: functional; method in brief: as §2
Mus musculus [39] = assay: Percentage increase in life span when the compound was administered intraperitoneally at dose of 6 mg/Kg in P388 leukemia in CDF1 mice was determined; assay type: functional; settings: P388, ip; method in brief: as §1
Mus musculus [40] = assay: Compound was evaluated for the anticancer activity against P388 leukemia in CD2F1 male mice at a dose of 6 mg/kg/day.; assay type: functional; settings: at 6 mg/kg/day
Mus musculus [41] = assay: Compound was evaluated for the anticancer activity against P388 leukemia in CD2F1 male mice at a dose of 60 mg/kg/after 60 days; 0/6; assay type: functional; method in brief: as §1
Mus musculus [42] = assay: Anticancer activity against P388 leukemia in CD2F1 male mice expressed as Average % weight change on day 5 as a measure of toxicity was reported at a dose of 6 mg/kg/day.; assay type: functional; method in brief: as §1
Mus musculus [43] = assay: Compound was evaluated for the anticancer activity against P388 leukemia in CD2F1 male mice at a dose of 5 mg/kg/after 30 days; 1/6; assay type: functional

S=P(N1CCOCCOCCOCCOCC1)(N1CC1)N1CC1
Partition coefficient [1]: 2.6 | ILS at 20 mg/kg (Mus musculus [2]): 24% | ILS at 60 mg/kg (Mus musculus [3]): 80% | T/C (Mus musculus [4]): 180% and 80% | Weight change (Mus musculus [5]): -6.4% | Survivors (Mus musculus [6]): 0 | Survivors (Mus musculus [7]): 0 | Weight change (Mus musculus [8]): 7.9%

C1COCCOCCOCCOCCN1
ILS at 20 mg/kg (Mus musculus [2]): 2% | ILS at 60 mg/kg (Mus musculus [3]): 0% | Weight change (Mus musculus [5]): 7.9% | Survivors (Mus musculus [6]): 0 | Survivors (Mus musculus [7]): 0 | Weight change (Mus musculus [8]): 8.3%

O=P(N1CCOCCOCCOCCOCC1)(N1CC1)N1CC1
Partition coefficient [1]: 1.32 | ILS at 10 mg/kg (Mus musculus [9]): 66% | ILS at 125 mg/kg (Mus musculus [10]): -13% | ILS at 20 mg/kg (Mus musculus [2]): 99% | ILS at 30 mg/kg (Mus musculus [11]): 122% | ILS at 40 mg/kg (Mus musculus [12]): 137% | ILS at 5 mg/kg (Mus musculus [13]): 41% | ILS at 60 mg/kg (Mus musculus [3]): 229% | ILS at 90 mg/kg (Mus musculus [14]): 287% | T/C (Mus musculus [15]): 166% and 66% | T/C (Mus musculus [16]): 199% and 99% | T/C (Mus musculus [17]): 222% and 122% | T/C (Mus musculus [18]): 237% and 137% | T/C (Mus musculus [4]): 329% and 229% | T/C (Mus musculus [19]): 387% and 287% | Survivors (Mus musculus [20]): 5 | Survivors (Mus musculus [21]): 0 | Survivors (Mus musculus [22]): 0 | Survivors (Mus musculus [23]): 3 | Survivors (Mus musculus [24]): 1 | Survivors (Mus musculus [25]): 6 | Weight change (Mus musculus [26]): 0% | Weight change (Mus musculus [27]): -6.8% | Weight change (Mus musculus [5]): -4.4% | Weight change (Mus musculus [28]): -1.8% | Survivors (Mus musculus [29]): 0 | Survivors (Mus musculus [30]): 0 | Survivors (Mus musculus [7]): 0 | Weight change (Mus musculus [31]): 6.2% | Weight change (Mus musculus [32]): -9% | Weight change (Mus musculus [8]): -2% | Weight change (Mus musculus [33]): 3.3% | Survivors (Mus musculus [34]): 0

O=c1[nH]cc(F)c(=O)[nH]1 [FLUOROURACIL]
ILS at 200 mg/kg (Mus musculus [35]): 79% | T/C (Mus musculus [36]): 179% and 79% | Survivors (Mus musculus [37]): 0 | Weight change (Mus musculus [38]): -4%

O=P(N1CC1)(N1CC1)N1CC1 [TEPA]
ILS at 6 mg/kg (Mus musculus [39]): 136% | T/C (Mus musculus [40]): 236% and 136% | Survivors (Mus musculus [41]): 0 | Weight change (Mus musculus [42]): -4% | Survivors (Mus musculus [43]): 1

S=P(N1CC1)(N1CC1)N1CC1 [THIOTEPA]
Partition coefficient [1]: 2.54 | ILS at 6 mg/kg (Mus musculus [39]): 141% | T/C (Mus musculus [40]): 241% and 141% | Survivors (Mus musculus [34]): 0
